From ChEMBL document CHEMBL1132645, “Novel arylpyrazino[2,3-c][1,2,6]thiadiazine 2,2-dioxides as inhibitors of platelet aggregation. 1. Synthesis and pharmacological evaluation” (1999)

Columns and labels:
Type in all cases: functional
[1] = species: Oryctolagus cuniculus; assay: Compound was screened for its platelet aggregation induced by adenosine diphosphate in vitro in rabbit; set-up: concentration or dose not given beside the values
In short: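 Rabbit citrated PRP (male New Zealand white, 2.5–3.5 kg, cardiac puncture), adjusted to 5 × 10⁵ platelets/μL with PPP. Compound in DMSO preincubated 10 min at 37 °C, then ADP 1–2 μM added. Born aggregometry read at 5 min. Single fixed concentration; result is percent inhibition of maximal amplitude against paired vehicle controls.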

[2] = species: Oryctolagus cuniculus; assay: Compound was screened for its platelet aggregation induced by arachidonic acid in vitro in rabbit
In short: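 Rabbit citrated PRP, 5 × 10⁵ platelets/μL, compound preincubated in DMSO 10 min at 37 °C, then arachidonic acid 1 mM. Born aggregometry at 5 min, triplicate for each concentration. Value is EC100, the lowest concentration giving complete inhibition, read from concentration–response data.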

[3] = system: Rattus norvegicus; assay: In vivo inhibitory activity after 120 min of 100 mg/kg oral administration induced by I-BOP in rats; conditions: 2 h
In short: (§1)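 Male Wistar rats, 200–250 g, fasted overnight, were dosed by oral gavage with compound suspended in 0.25% carboxymethylcellulose in 10% Tween 80 (10 mL/kg). Blood was drawn by cardiac puncture under ether at 30 or 120 min and anticoagulated with heparin 1 U/mL final. PRP was diluted to (4–5) × 10⁵ cells/μL. Agonists: AA 0.4 mM, collagen 1–2 μg/mL, I-BOP 225–250 nM. Percent inhibition read at 5 min; 3–5 determinations, mean ± SEM.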

[4] = system: Rattus norvegicus; assay: In vivo inhibitory activity after 120 min of 100 mg/kg oral administration induced by arachidonic acid in rats; conditions: 2 h; in short: as §1
[5] = system: Rattus norvegicus; assay: In vivo inhibitory activity after 120 min of 100 mg/kg oral administration induced by collagen in rats; conditions: 2 h; in short: as §1
[6] = system: Rattus norvegicus; assay: In vivo inhibitory activity after 120 min of 25 mg/kg oral administration induced by I-BOP in rats; conditions: 2 h
[7] = system: Rattus norvegicus; assay: In vivo inhibitory activity after 120 min of 25 mg/kg oral administration induced by arachidonic acid in rats; conditions: 2 h
[8] = system: Rattus norvegicus; assay: In vivo inhibitory activity after 120 min of 25 mg/kg oral administration induced by collagen in rats; conditions: 2 h
[9] = species: Homo sapiens; assay: Compound was screened for its platelet aggregation induced by collagen in vitro in human platelets at conc 1 mM
In short: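 Human citrated PRP (blood from consenting volunteers, 3.8% trisodium citrate 9:1; PRP 250g 10 min, PPP 2000g 20 min, room temperature), adjusted to 3 × 10⁵ platelets/μL with PPP. Compounds in DMSO preincubated 10 min at 37 °C. Agonists: AA 1 mM, collagen 1–2 μg/mL, U46619 1.4 μM, I-BOP 225–250 nM. Born turbidimetric aggregometry read 5 min after agonist; inhibition of maximal amplitude versus paired vehicle; 3–4 determinations, mean ± SEM.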

[10] = system: Rattus norvegicus; assay: In vivo inhibitory activity after 30 min of 100 mg/kg oral administration induced by I-BOP in rats; conditions: 0.5 h; in short: as §1
[11] = system: Rattus norvegicus; assay: In vivo inhibitory activity after 30 min of 100 mg/kg oral administration induced by arachidonic acid in rats; conditions: 0.5 h; in short: as §1
[12] = system: Rattus norvegicus; assay: In vivo inhibitory activity after 30 min of 100 mg/kg oral administration induced by collagen in rats; conditions: 0.5 h; in short: as §1

Compound	Inhibitory response [1]	EC100 [2]	further results
CN1c2nc(-c3ccccn3)c(-c3ccccn3)nc2C(N)=NS1(=O)=O	43%	0.003 mg/mL	–
CCN1c2nc(-c3cccs3)c(-c3cccs3)nc2C(N)=NS1(=O)=O	43%	0.003 mg/mL	–
CCOC(=O)CN1c2nc(-c3ccccc3)c(-c3ccccc3)nc2C(N)=NS1(=O)=O	30%	0.0001 mg/mL	–
CN1c2nc(-c3ccco3)c(-c3ccco3)nc2C(N)=NS1(=O)=O	63%	0.001 mg/mL	–
CN1c2ncc(-c3ccccc3)nc2C(N)=NS1(=O)=O	43%	0.0003 mg/mL	–
Nc1ncnc2c1ncn2[C@@H]1O[C@H](CO)[C@@H](O)[C@H]1O [ADENOSINE]	64%	–	–
Clc1ccccc1CN1CCc2sccc2C1 [TICLOPIDINE]	–	–	inhibition in vivo at 100 mg/kg [3]: 57.1%; inhibition in vivo at 100 mg/kg [4]: 0.9%; inhibition in vivo at 100 mg/kg [5]: 98.7%
O=C(O)CCn1c2c(c3ccccc31)CC(NS(=O)(=O)c1ccc(F)cc1)CC2 (stereo not given)	–	–	inhibition in vivo at 25 mg/kg [6]: 72.5%; inhibition in vivo at 25 mg/kg [7]: 74.2%; inhibition in vivo at 25 mg/kg [8]: 95.3%
CC(=O)Oc1ccccc1C(=O)O [ASPIRIN]	–	0.0025 mg/mL	inhibition at 1000 µM [9]: 94%; inhibition in vivo at 100 mg/kg [3]: 0.9%; inhibition in vivo at 100 mg/kg [4]: 93.8%; inhibition in vivo at 100 mg/kg [5]: 84.6%
CC(C)(C)OC(=O)CN1c2nc(-c3ccccc3)c(-c3ccccc3)nc2C(N)=NS1(=O)=O	32%	0.001 mg/mL	–
CCOC(=O)CN1c2nc(-c3ccccc3)c(Br)nc2C(N)=NS1(=O)=O	36%	0.01 mg/mL	–
NC1=NS(=O)(=O)N(Cc2ccccc2)c2nc(-c3ccccc3)c(-c3ccccc3)nc21	30%	0.003 mg/mL	–
CCN1c2nc(-c3ccccc3)c(C)nc2C(N)=NS1(=O)=O	59%	0.001 mg/mL	–
CCN1c2nc(C)c(-c3ccccc3)nc2C(N)=NS1(=O)=O	47%	0.001 mg/mL	inhibition in vivo at 100 mg/kg [3]: 50.3%; inhibition in vivo at 100 mg/kg [4]: 48.8%; inhibition in vivo at 100 mg/kg [5]: 47.2%; inhibition in vivo at 100 mg/kg [10]: 59.6%; inhibition in vivo at 100 mg/kg [11]: 20%; inhibition in vivo at 100 mg/kg [12]: 93.5%
NC(=O)CN1c2nc(-c3ccccc3)c(-c3ccccc3)nc2C(N)=NS1(=O)=O	47%	0.003 mg/mL	–
CCN1c2nc(-c3ccccc3)c(Cl)nc2C(N)=NS1(=O)=O	23%	0.01 mg/mL	–
CCN1c2nc(-c3ccccc3)c(-c3ccccc3)nc2C(N)=NS1(=O)=O	46%	0.0003 mg/mL	inhibition in vivo at 100 mg/kg [3]: 30%; inhibition in vivo at 100 mg/kg [4]: 1%; inhibition in vivo at 100 mg/kg [5]: 26.3%; inhibition in vivo at 100 mg/kg [10]: 100%; inhibition in vivo at 100 mg/kg [11]: 6.5%; inhibition in vivo at 100 mg/kg [12]: 82.6%
